From ChEMBL document CHEMBL3259759, “Discovery of novel bacterial elongation condensing enzyme inhibitors by virtual screening” (Bioorg Med Chem Lett, 2014)

Key:
[1] = Inhibition of Escherichia coli FabB by radiochemical assay
Method in brief: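 Radiochemical condensing-enzyme assay with E. coli FabB, run as described earlier except that myristoyl-ACP was replaced by lauryl-ACP. The lauryl-ACP was made with Vibrio harveyi acyl-ACP synthetase. Compounds were first screened at a single final concentration of 200 μM, and selected compounds then went to dose-response testing to derive IC50.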

Escherichia coli = test: Inhibition of Escherichia coli FabB at 200 uM by radiochemical assay
Method in brief: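 Radiochemical condensing-enzyme assay with FabB, run per an earlier method except that lauryl-ACP replaced myristoyl-ACP. The lauryl-ACP was made with Vibrio harveyi acyl-ACP synthetase. Compounds were tested at a single final concentration of 200 μM, and inhibition is given as percent.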

[2] = Inhibition of Staphylococcus aureus FabF by radiochemical assay

Row | Compound | IC50 [1] | inhibition (Escherichia coli) | IC50 [2]
1 | COc1cccc(C2CCCN2Cn2c(=O)oc3ccc(Cl)cc32)c1 (racemic) | 305 µM | 37.1% | –
2 | O=c1oc2cc(Cl)ccc2n1CN1CCCC2(CCOCC2)C1 | – | 38.8% | –
3 | O=c1oc2cc(Cl)ccc2n1CN(Cc1ccccn1)C1CC1 | – | 30% | –
4 | CN(Cc1cccc(O)c1)Cn1c(=O)oc2ccc(Cl)cc21 | – | 41.4% | –
5 | CC(CN(C)Cn1c(=O)oc2cc(Cl)ccc21)N1CCOCC1 (racemic) | – | 24.3% | –
6 | COc1cccc(CN(Cn2c(=O)oc3cc(Cl)ccc32)C2CC2)c1 | – | 28.3% | –
7 | CN(CC1CCCC1)Cn1c(=O)oc2ccc(Cl)cc21 | – | 17.7% | –
8 | COc1cccc(C2CCCN2Cn2c(=O)oc3cc(Cl)ccc32)c1 (racemic) | – | 36.4% | –
9 | O=c1oc2ccccc2n1CN1CCCC1 | – | 24% | –
10 | O=c1oc2cc(Cl)ccc2n1CN1CCCCC1c1ccccc1 (racemic) | – | 38% | –
11 | O=c1oc2ccccc2n1CN(Cc1ccc(F)cc1)C1CC1 | – | 5% | –
12 | Cc1ccc2oc(=O)n(CN(CC3CCOC3)C3CC3)c2c1 (racemic) | – | 40.1% | –
13 | CN(Cc1ccsc1)Cn1c(=O)oc2ccccc21 | – | 30% | –
14 | CN(CC1CCOCC1)Cn1c(=O)oc2cc(Cl)ccc21 | – | 31.7% | –
15 | O=c1oc2cc(Br)ccc2n1CN(CC1CCCC1)C1CC1 | – | 17.7% | –
16 | O=c1oc2cc(Cl)ccc2n1CN(Cc1cccnc1)C1CC1 | – | 23.6% | –
17 | O=c1oc2ccc(Cl)cc2n1CN1CCCC1c1cccc(Br)c1 (racemic) | 260 µM | 55.4% | –
18 | O=c1oc2ccc(Cl)cc2n1CN1CCCCC1c1ccccc1 (racemic) | 415 µM | 30.4% | –
19 | CN(CCN1CCCC1)Cn1c(=O)oc2cc(Cl)ccc21 | – | 26.4% | –
20 | CN(Cc1ccccc1)Cn1c(=O)oc2ccccc21 | 235 µM | 33.5% | 387 µM
21 | O=c1sc2ccc(Cl)cc2n1CN1CCCC1c1cccc(Br)c1 (racemic) | 303 µM | 36.1% | –
22 | O=c1oc2cc(Cl)ccc2n1CN(CC1CCOC1)C1CC1 (racemic) | 800 µM | 24.1% | –
23 | O=c1oc2ccc(Cl)cc2n1CN(CC1CCOC1)C1CC1 (racemic) | 350 µM | 36.7% | –
24 | O=c1oc2ccc(Cl)cc2n1CN1CCCC2(CCOCC2)C1 | 335 µM | 37.7% | –
25 | CN1CCC(CN(C)Cn2c(=O)oc3cc(Cl)ccc32)C1 (racemic) | – | 23.8% | –
26 | O=c1oc2ccccc2n1CN(Cc1ccsc1)C1CC1 | – | 37.8% | –
27 | O=c1oc2ccc(Cl)cc2n1CN1CCC1c1ccccc1 (racemic) | – | 31.9% | –
28 | O=c1oc2cc(Cl)ccc2n1CN(Cc1ccc(F)cc1)C1CC1 | – | 32.1% | –
29 | O=c1oc2cc(Br)ccc2n1CN1CCC2(CC1)OCCO2 | 600 µM | 32.7% | –
30 | N#Cc1ccc2oc(=O)n(CN3CCCC3c3cccc(Br)c3)c2c1 (racemic) | 253 µM | 42.1% | –
